Screening data as filed in PubChem.
Hsp70 act: Hsp70 transcriptional activation, primary screen; 0.04% of 200,000 active; HeLa Hsp70 promoter luciferase reporter, luminescence; scaled: vehicle 0, proteasome-inhibitor control 100%; activation, % at 10 µM;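 active means activation above the mean across all tested compounds plus 3 SD, cutoff set per campaign, cut at about 5.5% in these data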;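 further: 100% = MG132 at 30 µM as the positive control and 0% = DMSO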
AHR act: activators of human aryl hydrocarbon receptor. AHR-responsive luciferase reporter cells, luminescence. activation, % at 5 µM. 2.5% of 320,000 active; in the data active means activation above about 47%;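 further: 0% = vehicle wells and 100% = reference agonist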
Target sequence (P35869 whole entry, looked up): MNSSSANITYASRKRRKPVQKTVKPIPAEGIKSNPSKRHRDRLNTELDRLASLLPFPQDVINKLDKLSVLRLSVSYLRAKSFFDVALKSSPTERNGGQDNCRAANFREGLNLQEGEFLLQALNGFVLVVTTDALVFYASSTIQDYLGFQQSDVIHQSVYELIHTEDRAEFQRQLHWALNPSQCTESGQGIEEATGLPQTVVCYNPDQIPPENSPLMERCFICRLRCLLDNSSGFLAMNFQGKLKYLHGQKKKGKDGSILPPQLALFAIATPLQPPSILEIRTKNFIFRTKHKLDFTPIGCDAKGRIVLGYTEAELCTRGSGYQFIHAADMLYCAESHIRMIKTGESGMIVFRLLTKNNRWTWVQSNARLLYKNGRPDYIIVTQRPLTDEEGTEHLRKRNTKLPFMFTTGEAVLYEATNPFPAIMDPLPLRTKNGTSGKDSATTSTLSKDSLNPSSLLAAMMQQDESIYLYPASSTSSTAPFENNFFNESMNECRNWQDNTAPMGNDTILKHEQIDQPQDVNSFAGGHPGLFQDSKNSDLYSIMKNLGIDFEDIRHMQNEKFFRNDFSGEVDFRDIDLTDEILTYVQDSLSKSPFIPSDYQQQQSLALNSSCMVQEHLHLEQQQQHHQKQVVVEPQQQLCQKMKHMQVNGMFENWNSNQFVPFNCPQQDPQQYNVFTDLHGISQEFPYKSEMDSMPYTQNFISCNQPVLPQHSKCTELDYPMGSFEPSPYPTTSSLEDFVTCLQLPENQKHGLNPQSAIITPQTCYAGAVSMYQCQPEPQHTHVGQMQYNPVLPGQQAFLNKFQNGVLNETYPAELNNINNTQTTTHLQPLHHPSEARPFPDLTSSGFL
PolyA inh: yeast polyadenylation inhibition; S. cerevisiae SKY197-pL101 polyadenylation reporter, beta-gal luminescence; efflux-impaired pdr1/pdr3 knockout yeast; score 100 = 6 SD above DMSO; activity score, % at 12 µM; 0.02% of 300,000 active;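 active means lowest replicate activity score at least 50, where 100 means six control SD above control mean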;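 further: yeast exposed to compound for 9 h at 30 °C; higher score means more reporter readthrough which indicates perturbed polyadenylation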
PERK inh: human PERK inhibition, primary cell-based screen. 0.17% of 220,000 active. inhibition, % at 5.6 µM. CHO PERK-DD fusion, SEAP luminescence translation reporter. Q9NZJ5. AID 1416;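 active means inhibition above the mean inhibition of all tested compounds plus 3 SD, set separately per screening campaign, cut at about 2.9% in these data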;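 further: PERK kinase domain activated by AP20187 dimerizer at 100 nM; 0% = DMSO with dimerizer and 100% = rapamycin at 8.4 µM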
STAT3 act-1: activators of IL-6 induced STAT3 signaling | U3A cells, IL-6 STAT3-luciferase reporter, luminescence; 100% = signal with IL-6 EC80 alone | activation (% of control), % at 5.6 µM | 0.91% of 190,000 active | AID 871;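 active means activation above the screen-wide mean of compound activation plus 3 SD, cut at about 130% in these data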;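 further: 0% = background luminescence of wells with medium and substrate only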
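Test system: Human STAT1-deficient U3A cells with stable STAT3-luciferase reporter | Also added: Interleukin-6, 33 ng/mL | Timing: Compound pre-incubation 1 h before IL-6, then 6 h stimulation at 37 °C | Technique: Luciferase reporter luminescence | Read-out: Percent of IL-6-only median luminescence | Benchmarks: IL-6-only wells as 100% reference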
HSF1 inhib: HSF1 inhibition. NIH3T3-HGL HSE-luciferase, MG132-induced, luminescence 8 h; hits give low values. activity change, negative = inhibition, % at 7.5 µM (by protocol). 0.77% of 300,000 active;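 active means more than half of replicate wells show activity change below -50%, luminescence cut by over half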;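 further: luciferase reports HSF-1 transcriptional activity via heat shock element; 0% = median of DMSO wells and -100% = zero luminescence signal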
STAT3 act-2: STAT3 activation, confirmation assay; shares compounds with STAT3 act-1; U3A STAT3-luciferase reporter, IL-6 potentiation, luminescence; U3A cells lack STAT1; 100 means same as IL-6 alone; potentiation (% of control), % at 5.7 µM; 64% of 1,200 active; AID 1267;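 active means percent activation of the STAT3 luciferase reporter above a set limit taken from the earlier primary screen, cut at about 130% in these data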;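 further: 0% = background signal of medium plus substrate and 100% = median of IL-6 with DMSO wells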
NFkB act STAT3ct: counter-screen for STAT3 activators: NF-kappaB activation; AID 1309; activation (% of control), % at 5.7 µM; shares compounds with STAT3 act-1; human cells, NF-kappaB reporter activation; 11% of 1,200 active; in the data active means activation above about 120%;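 further: reporter induced by TNF-alpha stimulation; 100% = median of stimulated DMSO wells and 0% = no signal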
STAT1 act STAT3c: activates STAT1, counter-screen to STAT3 activators; shares compounds with STAT3 act-1; NIH 3T3 STAT1-luciferase reporter, IFN-gamma, luminescence; activation (% of control), % at 5.7 µM; 13% of 1,200 active;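 active means activation above the solvent-only control well mean plus 3 SD, set per screening run, cut at about 120% in these data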;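 further: 100% = IFN-gamma with DMSO median signal so 100% means no change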
Hsp70 act dose: activates Hsp70 transcription in dose response | shares compounds with Hsp70 act | HeLa hsp70.1pr-luc reporter, luciferase luminescence | calls only at 99 µM | 10% of 70 active | AID 1252;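 active means over 50% activation at some tested dose; inactive means under 50% activation at every tested dose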
AHR act confirm: human AHR activation, confirmation. shares compounds with AHR act. human cells, AHR-responsive luciferase reporter, luminescence. activation, % at 9 µM. 87% of 2,300 active. AID 2845; in the data active means activation above about 49%;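 further: HepG2 hepatoma cells carrying a DRE-driven firefly luciferase reporter; 0% = vehicle wells and 100% = reference agonist wells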
PXR act counter: activates human PXR in AHR activator counter-screen | activation, % at 11.6 µM | shares compounds with AHR act | 88% of 2,300 active | cell-based PXR reporter, luciferase luminescence; in the data active means activation above about 11%;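 further: human hepatoma DPX-2 cells expressing full-length human PXR; 0% = DMSO and 100% = reference agonist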
Active calls of the source: *; i = inactive; / = not tested or not shown; + = active, no number. Compounds with a hit are over-represented: about 3.6% of the library has one in this group of screens.

SMILES	Hsp70 act	AHR act	PolyA inh	PERK inh	STAT3 act-1	HSF1 inhib	others
CC(C)n1c(=O)c(C=Nc2cccc([N+](=O)[O-])c2)c(O)n(CCc2ccccc2)c1=O	-0.3	20.0	12.7	-0.3	136.6*	-0.8	STAT3 act-2=139.2*;NFkB act STAT3ct=103.4;STAT1 act STAT3c=103.7
O=C1N(CN2CCOCC2)c2ccccc2C1(O)c1c[nH]c2ccccc12 (centres undefined)	-0.3	9.6	-1.5	-0.8	136.1*	-6.1	STAT3 act-2=120.6;NFkB act STAT3ct=99.9;STAT1 act STAT3c=98.3
COc1ccc(/C=C2/C(=O)NC(=O)N(c3ccc(C)c(C)c3)C2=O)cc1CN1C(=O)c2ccccc2C1=O	-0.3	4.8	-5.1	0.6	86.9	4.2
O=C1Nc2ccccc2/C1=C/c1cnc[nH]1	0.7	9.6	10.2	0.1	57.7	37.8
CN1CCC(c2c[nH]c3ccccc23)C1 (centres undefined)	/	33.7	5.6	0.3	/	-1.7
NC(=O)Nc1ccc(C(=O)OCC(=O)Nc2ccc(Cl)cc2C(=O)c2ccccc2)cc1	-0.4	93.3*	12.6	0.7	97.9	-5.1	AHR act confirm=5.3;PXR act counter=14.3*
CCC1C(c2cc(OC)c(OC)c(OC)c2)c2cc3c(cc2OC1N1CCCC1)OCO3 (centres undefined)	/	/	/	/	/	24.9
CC1=NN(c2ccccc2)C(=O)C1/C=C1\C(=O)NC(=O)N(c2ccc(C)c(C)c2)C1=O (centres undefined)	-0.2	17.0	2.2	-0.1	162.2*	7.4	STAT3 act-2=130.4;NFkB act STAT3ct=99.1;STAT1 act STAT3c=98.6
CC1=NN(c2ccccc2)C(=O)/C1=C/c1c(O)[nH]c(=O)[nH]c1=O	0.2	6.7	10.8	1.4	142.6*	-6.0	STAT3 act-2=135.0*;NFkB act STAT3ct=105.5;STAT1 act STAT3c=104.0
CN1C(=O)C(Cc2c[nH]c3ccccc23)C(=O)N(C)C1=O	-0.2	/	/	1.0	158.9*	/
CN1C2CCC1/C(=C/c1ccccn1)C(=O)/C2=C\c1ccccn1	18.3*	-0.9	/	-1.0	57.0	/	Hsp70 act dose=+
O=C(COc1ccccc1)N1CCN(Cc2c[nH]c3ccccc23)CC1	-0.3	12.6	0.9	-0.6	125.3	-2.3
O=C1CN(O)C(c2ccccc2Cl)=c2cc(Br)ccc2=N1	/	3.0	-1.3	/	/	8.3
CC1CCCC(C)N1/N=C/c1c[nH]c2ccc(Br)cc12 (centres undefined)	-0.5	88.9*	-9.4	-0.3	106.9	6.9	AHR act confirm=82.8*;PXR act counter=59.7*
COc1ccc2c(c1)/C(=C/c1cnc[nH]1)C(=O)N2	/	248.3*	-10.1	/	/	31.7	AHR act confirm=49.2*;PXR act counter=14.9*
c1ccc2c(CNC3CCCCCC3)c[nH]c2c1	-0.4	18.8	/	-0.3	151.7*	/	STAT3 act-2=139.2*;NFkB act STAT3ct=102.9;STAT1 act STAT3c=93.1
Cc1cccc(N2CCc3c2nc2ccccc2c3N)c1	-0.1	82.9*	20.8	-0.5	98.9	-4.7	AHR act confirm=85.7*;PXR act counter=54.8*
Cc1ccccc1-n1c(/C=C/c2ccccn2)nc2ccccc2c1=O	/	3.5	-2.3	0.9	/	2.4
O=C1CN=C(c2ccc(Cl)cc2)c2oc3ccccc3c2N1	/	103.6*	28.4	-0.5	/	-2.8	AHR act confirm=118.7*;PXR act counter=31.3*
Cc1ccnc(-n2c(C)nc3ccccc3c2=O)c1	-0.1	13.2	4.3	0.7	98.1	-5.0
Clc1ccc(CCC(Cn2ccnc2)Sc2c(Cl)cccc2Cl)cc1 (centres undefined)	/	2.8	/	/	/	/
CC1=NN(c2ccccc2)C(=O)C1/C=C1\C(=O)NC(=O)N(c2cc(C)cc(C)c2)C1=O (centres undefined)	-0.3	13.6	11.1	0.6	158.8*	2.7	STAT3 act-2=142.2*;NFkB act STAT3ct=104.7;STAT1 act STAT3c=103.3
COC(=O)C1=C(c2cccc(OCc3ccccc3)c2)C[C@@H]2CC[C@H]1N2C(=O)NCc1ccc2[nH]ccc2c1	/	1.0	/	/	/	/
COc1ccc2oc3c(c2c1)NC(=O)CN=C3c1ccccc1	0.2	13.0	-5.7	-0.5	93.5	7.5
COC(=O)C[C@]1(C(=O)OC)CN(C#N)N(c2ccc(Cl)cc2)C12c1ccccc1-c1ccccc12	12.3*	-7.1	-30.8	-1.2	82.5	-94.2*	Hsp70 act dose=i
SMILES	Hsp70 act	AHR act	PolyA inh	PERK inh	STAT3 act-1	HSF1 inhib	others
COc1ccc2c3c1OC1[C@H](O)CCC4[C@@H](C2)N(C)CC[C@]314 (some centres undefined)	/	0.0	/	/	/	/
COC(=O)C1=C(c2ccc(F)cc2OCc2ccccc2)C[C@@H]2CC[C@H]1N2C(=O)NCc1ccc2c(c1)OCO2	/	1.6	/	/	/	/
O=C(COc1ccccc1)c1cn(Cc2ccccc2)c2ccccc12	-0.2	84.2*	-32.2	-0.4	105.8	16.1	AHR act confirm=66.2*;PXR act counter=103.4*
COC(=O)C1=C(c2ccccc2OCc2ccccc2)C[C@@H]2CC[C@H]1N2C(=O)NCc1cccc(C(F)(F)F)c1	/	-0.4	/	/	/	/
COc1ccccc1-n1c(CNCC2CCCO2)nc2ccccc2c1=O (centres undefined)	-0.3	81.3*	3.3	-0.5	101.2	1.5	AHR act confirm=48.4*;PXR act counter=37.5*
Cc1cc(C)cc(N2C(=O)NC(=O)/C(=C\C=C\c3ccco3)C2=O)c1	-0.1	1.2	9.5	0.9	101.6	41.3
CCCCn1c(=O)c(C(=O)Nc2ccsc2C(=O)OC)c(O)c2ccccc21	-0.3	27.1	34.1	1.2	145.1*	6.2	STAT3 act-2=164.8*;NFkB act STAT3ct=112.2;STAT1 act STAT3c=111.7
Nc1ncc([N+](=O)[O-])s1	/	4.5	/	/	/	/
c1ccc2nc(N3CCNCC3)ccc2c1	/	-7.7	/	/	/	/
CC(C)=CCOc1c2occc2cc2ccc(=O)oc12	0.2	114.4*	14.7	-0.4	92.3	-4.9	AHR act confirm=86.1*;PXR act counter=77.9*
c1ccc2c(CN3CCCCCC3)c[nH]c2c1	-0.2	1.0	-4.6	1.3	99.7	-0.2
